In ChEMBL document CHEMBL1275556, “High prevalence of plasmid-mediated quinolone resistance genes qnr and aac(6')-Ib-cr in clinical isolates of Enterobacteriaceae from nine teaching hospitals in China” (2008):

Key:
Klebsiella pneumoniae [1] = experiment: Antimicrobial activity against aac(6')-Ib-cr-negative Klebsiella pneumoniae SY22 harboring GyrA S83I, ParC S80I mutant, wild-type GyrB and qnrS genes by agar dilution method; assay type: functional
Procedure, shortened: (§1)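 MICs were determined by the CLSI agar dilution method (M7-A7) and interpreted against CLSI M100-S17 breakpoints.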

Klebsiella pneumoniae [2] = experiment: Antimicrobial activity against aac(6')-Ib-cr-positive Klebsiella pneumoniae SY26 harboring GyrA S83I, ParC S80I mutant, wild-type GyrB and qnrB genes by agar dilution method; assay type: functional
Procedure, shortened: (§2)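 MICs were determined on clinical isolates by CLSI agar dilution (M7-A7) and interpreted against CLSI M100-S17 breakpoints.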

Citrobacter freundii [3] = experiment: Antimicrobial activity against aac(6')-Ib-cr-positive Citrobacter freundii JN1 harboring GyrA T83I, ParC S80I mutant, wild-type GyrB and qnrA genes by agar dilution method; assay type: functional; procedure, shortened: as §1
Klebsiella pneumoniae [4] = experiment: Antimicrobial activity against aac(6')-Ib-cr-positive Klebsiella pneumoniae JN41 harboring GyrA S83I, ParC S80I mutant, wild-type GyrB and qnrB genes by agar dilution method; assay type: functional; procedure, shortened: as §2
Klebsiella pneumoniae [5] = experiment: Antimicrobial activity against aac(6')-Ib-cr-positive Klebsiella pneumoniae GZ40T harboring qnrB gene by agar dilution method
Escherichia coli [6] = experiment: Antimicrobial activity against aac(6')-Ib-cr-negative Escherichia coli PU12 harboring GyrA S83L mutant, wild-type GyrB, ParC and qnrS genes by agar dilution method; assay type: functional; procedure, shortened: as §1
Enterobacter cloacae [7] = experiment: Antimicrobial activity against aac(6')-Ib-cr-negative Enterobacter cloacae GZ47T harboring qnrB gene by agar dilution method; assay type: functional
Enterobacter cloacae [8] = experiment: Antimicrobial activity against aac(6')-Ib-cr-negative Enterobacter cloacae FJ67 harboring […] and qnrS genes by agar dilution method; assay type: functional
Citrobacter freundii [9] = experiment: Antimicrobial activity against aac(6')-Ib-cr-positive Citrobacter freundii JN1T by agar dilution method; assay type: functional; procedure, shortened: as §1
Klebsiella pneumoniae [10] = experiment: Antimicrobial activity against aac(6')-Ib-cr-positive Klebsiella pneumoniae SY26T harboring wild-type GyrA, ParC, GyrB and qnrB genes by agar dilution method; assay type: functional
Procedure, shortened: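 Transconjugants were made by conjugating a qnr/aac(6')-Ib-cr donor with azide-resistant E. coli J53. MICs were read by CLSI agar dilution (M7-A7) and interpreted per M100-S17.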

Citrobacter freundii [11] = experiment: Antimicrobial activity against aac(6')-Ib-cr-positive Citrobacter freundii JS33 harboring GyrA T83I mutant, wild-type ParC, GyrB, qnrA and qnrB genes by agar dilution method; assay type: functional; procedure, shortened: as §1
Enterobacter cloacae [12] = experiment: Antimicrobial activity against aac(6')-Ib-cr-negative Enterobacter cloacae GZ47 harboring qnrB and qnrS genes by agar dilution method; assay type: functional
Citrobacter freundii [13] = experiment: Antimicrobial activity against aac(6')-Ib-cr-positive Citrobacter freundii TJ15 harboring GyrA T83I, ParC S80I mutant, wild-type GyrB, qnrB genes by agar dilution method; assay type: functional; procedure, shortened: as §1
Enterobacter cloacae [14] = experiment: Antimicrobial activity against aac(6')-Ib-cr-negative Enterobacter cloacae FJ61T harboring qnrS gene by agar dilution method; assay type: functional
Enterobacter cloacae [15] = experiment: Antimicrobial activity against aac(6')-Ib-cr-negative Enterobacter cloacae WH42T harboring qnrA gene by agar dilution method; assay type: functional
Citrobacter freundii [16] = experiment: Antimicrobial activity against aac(6')-Ib-cr-negative Citrobacter freundii JN64T harboring qnrA gene by agar dilution method; assay type: functional; procedure, shortened: as §1
Klebsiella pneumoniae [17] = experiment: Antimicrobial activity against aac(6')-Ib-cr-positive Klebsiella pneumoniae GZ40 harboring GyrA S83I, ParC S80I mutant, wild-type GyrB and qnrB genes by agar dilution method; assay type: functional; procedure, shortened: as §1
Escherichia coli [18] = experiment: Antimicrobial activity against aac(6')-Ib-cr-positive Escherichia coli FJ3 harboring GyrA S83L, ParC S80R mutant, wild-type GyrB and qnrB genes by agar dilution method; assay type: functional; procedure, shortened: as §1
Enterobacter cloacae [19] = experiment: Antimicrobial activity against aac(6')-Ib-cr-negative Enterobacter cloacae GZ51T harboring qnrA gene by agar dilution method; assay type: functional
Klebsiella pneumoniae [20] = experiment: Antimicrobial activity against aac(6')-Ib-cr-positive Klebsiella pneumoniae JN41T harboring qnrB gene by agar dilution method; assay type: functional
Procedure, shortened: (§3)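 Transconjugants were made by conjugating a qnr/aac(6')-Ib-cr donor with azide-resistant E. coli J53. Selection used Trypticase soy agar with sodium azide 150 µg/ml and sulfamethoxazole 180 µg/ml. […] MICs were read by CLSI agar dilution (M7-A7) and interpreted per M100-S17.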

Citrobacter freundii [21] = experiment: Antimicrobial activity against aac(6')-Ib-cr-positive Citrobacter freundii TJ15T harboring wild-type GyrA, ParC, GyrB genes by agar dilution method; assay type: functional; procedure, shortened: as §1
Enterobacter cloacae [22] = experiment: Antimicrobial activity against aac(6')-Ib-cr-negative Enterobacter cloacae WH42 harboring wild-type GyrA, ParC, GyrB and qnrA genes by agar dilution method; assay type: functional
Enterobacter cloacae [23] = experiment: Antimicrobial activity against aac(6')-Ib-cr-negative Enterobacter cloacae FJ61 harboring GyrA S83I, GyrA D87A, ParC S80I mutant, wild-type GyrB and qnrS genes by agar dilution method; assay type: functional
Enterobacter cloacae [24] = experiment: Antimicrobial activity against aac(6')-Ib-cr-negative Enterobacter cloacae FJ67T harboring qnrS gene by agar dilution method; assay type: functional
Enterobacter cloacae [25] = experiment: Antimicrobial activity against aac(6')-Ib-cr-positive Enterobacter cloacae FJ63T harboring qnrS gene by agar dilution method; assay type: functional
Citrobacter freundii [26] = experiment: Antimicrobial activity against aac(6')-Ib-cr-positive Citrobacter freundii PU55T harboring wild-type GyrA, ParC, GyrB and qnrA genes by agar dilution method
Citrobacter freundii [27] = experiment: Antimicrobial activity against aac(6')-Ib-cr-negative Citrobacter freundii JN64 harboring GyrA T83I, wild-type ParC, GyrB and qnrA genes by agar dilution method; assay type: functional; procedure, shortened: as §1
Klebsiella pneumoniae [28] = experiment: Antimicrobial activity against aac(6')-Ib-cr-positive Klebsiella pneumoniae JN132T harboring qnrB gene by agar dilution method; assay type: functional; procedure, shortened: as §3
Enterobacter cloacae [29] = experiment: Antimicrobial activity against aac(6')-Ib-cr-negative Enterobacter cloacae SH39 harboring GyrA S83I, ParC S80I mutant, wild-type GyrB and qnrA genes by agar dilution method; assay type: functional
Enterobacter cloacae [30] = experiment: Antimicrobial activity against aac(6')-Ib-cr-negative Enterobacter cloacae GZ51 harboring qnrA gene by agar dilution method; assay type: functional
Enterobacter cloacae [31] = experiment: Antimicrobial activity against aac(6')-Ib-cr-negative Enterobacter cloacae SH39T harboring qnrA gene by agar dilution method; assay type: functional
Citrobacter freundii [32] = experiment: Antimicrobial activity against aac(6')-Ib-cr-positive Citrobacter freundii PU55 harboring GyrA T83I, ParC S80I mutant, wild-type GyrB, qnrA genes by agar dilution method; assay type: functional; procedure, shortened: as §1
Enterobacter cloacae [33] = experiment: Antimicrobial activity against aac(6')-Ib-cr-positive Enterobacter cloacae FJ63 harboring GyrA S83I, GyrA D87A, ParC S80I mutant, wild-type GyrB and qnrS genes by agar dilution method; assay type: functional
Klebsiella pneumoniae [34] = experiment: Antimicrobial activity against aac(6')-Ib-cr-positive Klebsiella pneumoniae WH99T harboring qnrB gene by agar dilution method; assay type: functional; procedure, shortened: as §3
Klebsiella pneumoniae [35] = experiment: Antimicrobial activity against aac(6')-Ib-cr-positive Klebsiella pneumoniae JN132 harboring GyrA S83I, ParC S80I mutant, wild-type GyrB and qnrB genes by agar dilution method; assay type: functional; procedure, shortened: as §2
Escherichia coli [36] = experiment: Antimicrobial activity against aac(6')-Ib-cr-positive Escherichia coli FJ3T harboring wild-type GyrA, ParC, GyrB and qnrB genes by agar dilution method
Citrobacter freundii [37] = experiment: Antimicrobial activity against aac(6')-Ib-cr-positive Citrobacter freundii JS33T harboring qnrA gene by agar dilution method; assay type: functional; procedure, shortened: as §1

**Q.** Which MIC (Klebsiella pneumoniae [1]) does the source give for `C[C@H]1COc2c(N3CCN(C)CC3)c(F)cc3c(=O)c(C(=O)O)cn1c23.C[C@H]1COc2c(N3CCN(C)CC3)c(F)cc3c(=O)c(C(=O)O)cn1c23.O` [LEVOFLOXACIN] here?
**A.** The MIC was greater than 32 µg/mL.

**Q.** What about the MIC (Klebsiella pneumoniae [2]) of the same compound?
**A.** Its MIC is 32 µg/mL.

**Q.** And the MIC (Citrobacter freundii [3])?
**A.** Its MIC is 16 µg/mL.

**Q.** And the MIC (Klebsiella pneumoniae [4])?
**A.** Its MIC is greater than 32 µg/mL.

**Q.** What about the MIC (Klebsiella pneumoniae [5]) of the same compound?
**A.** Its MIC is 0.25 µg/mL.

**Q.** What about the MIC (Escherichia coli [6]) of the same compound?
**A.** Its MIC is 4 µg/mL.

**Q.** What about the MIC (Enterobacter cloacae [7]) of the same compound?
**A.** The MIC was 0.25 µg/mL.

**Q.** What about the MIC (Enterobacter cloacae [8]) of the same compound?
**A.** Its MIC is 8 µg/mL.

**Q.** What about the MIC (Citrobacter freundii [9]) of the same compound?
**A.** The MIC was 0.25 µg/mL.

**Q.** What about the MIC (Klebsiella pneumoniae [10]) of the same compound?
**A.** Its MIC is 0.25 µg/mL.

**Q.** What about the MIC (Citrobacter freundii [11]) of the same compound?
**A.** Its MIC is 2 µg/mL.

**Q.** And the MIC (Enterobacter cloacae [12])?
**A.** Its MIC is 2 µg/mL.

**Q.** What about the MIC (Citrobacter freundii [13]) of the same compound?
**A.** The MIC was 4 µg/mL.

**Q.** And the MIC (Enterobacter cloacae [14])?
**A.** The MIC was 0.5 µg/mL.

**Q.** And the MIC (Enterobacter cloacae [15])?
**A.** Its MIC is 0.25 µg/mL.

**Q.** What about the MIC (Citrobacter freundii [16]) of the same compound?
**A.** The MIC was 0.5 µg/mL.

**Q.** What about the MIC (Klebsiella pneumoniae [17]) of the same compound?
**A.** The MIC was greater than 32 µg/mL.

**Q.** And the MIC (Escherichia coli [18])?
**A.** The MIC was 4 µg/mL.

**Q.** What about the MIC (Enterobacter cloacae [19]) of the same compound?
**A.** Its MIC is 0.25 µg/mL.

**Q.** And the MIC (Klebsiella pneumoniae [20])?
**A.** Its MIC is 0.25 µg/mL.

**Q.** What about the MIC (Citrobacter freundii [21]) of the same compound?
**A.** Its MIC is 0.5 µg/mL.

**Q.** And the MIC (Enterobacter cloacae [22])?
**A.** Its MIC is 2 µg/mL.

**Q.** What about the MIC (Enterobacter cloacae [23]) of the same compound?
**A.** Its MIC is greater than 32 µg/mL.

**Q.** What about the MIC (Enterobacter cloacae [24]) of the same compound?
**A.** Its MIC is 1 µg/mL.

**Q.** And the MIC (Enterobacter cloacae [25])?
**A.** The MIC was 0.5 µg/mL.

**Q.** And the MIC (Citrobacter freundii [26])?
**A.** Its MIC is 0.25 µg/mL.

**Q.** And the MIC (Citrobacter freundii [27])?
**A.** The MIC was 8 µg/mL.

**Q.** What about the MIC (Klebsiella pneumoniae [28]) of the same compound?
**A.** Its MIC is 0.25 µg/mL.

**Q.** And the MIC (Enterobacter cloacae [29])?
**A.** The MIC was 32 µg/mL.

**Q.** And the MIC (Enterobacter cloacae [30])?
**A.** Its MIC is 0.5 µg/mL.

**Q.** And the MIC (Enterobacter cloacae [31])?
**A.** The MIC was 0.5 µg/mL.

**Q.** And the MIC (Citrobacter freundii [32])?
**A.** The MIC was 32 µg/mL.

**Q.** And the MIC (Enterobacter cloacae [33])?
**A.** The MIC was greater than 32 µg/mL.

**Q.** And the MIC (Klebsiella pneumoniae [34])?
**A.** The MIC was 0.25 µg/mL.

**Q.** What about the MIC (Klebsiella pneumoniae [35]) of the same compound?
**A.** Its MIC is 8 µg/mL.

**Q.** And the MIC (Escherichia coli [36])?
**A.** Its MIC is 0.25 µg/mL.

**Q.** What about the MIC (Citrobacter freundii [37]) of the same compound?
**A.** The MIC was 0.25 µg/mL.
